# Experimental data reported in ChEMBL document CHEMBL1132201, “Potent inhibition of Grb2 SH2 domain binding by non-phosphate-containing ligands” (J Med Chem, 1999).
# Positions of bridges follow the written chain, without caps; N, C: chain ends. Non-standard residues stand in square brackets, D forms with d. Residues, ends and D or L forms follow the SMILES beside them. pY = N[C@@H](Cc1ccc(OP(=O)(O)O)cc1)C(=O)O
# How the values were obtained:
# [1] = target: T1, Growth factor receptor-bound protein 2 (Homo sapiens, UniProt P62993); test: (§1) Inhibition of Grb2 SH2 domain binding in MDA-MB-453 human breast carcinoma cell lysates; details: in the assay text read “cells” for “cell lysates”
# [2] = target: T1, Growth factor receptor-bound protein 2; test: Inhibition of Growth factor receptor bound protein 2 SH2 domain binding in plasmon resonance binding assay
# Method in brief: (§2)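 Biotin-DDPSpYVNVQ (SHC phosphopeptide) immobilized on SA5 streptavidin chips at 2 nM. Equilibrium Ru was read 20 s after flow ended and compared with binding without inhibitor to derive IC50. Two experiments on separate chips.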
# [3] = target: T1, Growth factor receptor-bound protein 2; test: as §1
# Method in brief: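 Lysates of serum-treated MDA-MB-453 cells were made in 1% Triton X-100/PBS with 0.2 mM NaVO4 and incubated 30 min with compound. Grb2 was immunoprecipitated from 5 mg lysate with anti-Grb2 and protein A Sepharose. Proteins were resolved by 8–16% SDS-PAGE, and coprecipitated p185erbB-2 was detected by anti-phosphotyrosine Western blot. Single experiment, equal lysate amounts.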
# [4] = target: T1, Growth factor receptor-bound protein 2; test: Inhibition of Grb2 SH2 domain binding by surface plasmon resonance; method in brief: as §2
# [5] = target: T1, Growth factor receptor-bound protein 2; test: Inhibition of Grb2 SH2 domain binding
IC50 [2] [nM],IC50 [3] [nM],SMILES,also measured
80,500,CC(=O)N[C@@H](Cc1ccc(CP(=O)(O)O)cc1)C(=O)NC1(C(=O)N[C@@H](CC(N)=O)C(=O)NCCCc2cccc3ccccc23)CCCCC1,
,500,NC(=O)C[C@H](NC(=O)C1(NC(=O)[C@H](Cc2ccc(CP(=O)(O)O)cc2)NC(=O)C(=O)O)CCCCC1)C(=O)NCCCc1cccc2ccccc12,
80,500,CC(=O)N[C@@H](Cc1ccc(C(F)(F)P(=O)(O)O)cc1)C(=O)NC1(C(=O)N[C@@H](CC(N)=O)C(=O)NCCCc2cccc3ccccc23)CCCCC1,

# Continued, compound first:
SMILES,IC50 [2] [nM],IC50 [3] [nM],also measured
CC(=O)N[C@@H](Cc1ccc(O)cc1)C(=O)NC1(C(=O)N[C@@H](CC(N)=O)C(=O)NCCCc2cccc3ccccc23)CCCCC1,,,IC50 [1]: > 50000 nM
CC(=O)N[C@@H](Cc1ccc(OCC(=O)O)c(C(=O)O)c1)C(=O)NC1(C(=O)N[C@@H](CC(N)=O)C(=O)NCCCc2cccc3ccccc23)CCCCC1,6700,,
CC(=O)N[C@@H](Cc1ccc(OP(=O)(O)O)cc1)C(=O)NC1(C(=O)N[C@@H](CC(N)=O)C(=O)NCCCc2cccc3ccccc23)CCCCC1,,,IC50 [4]: 70 nM
CC[C@H](C)[C@@H]1NC(=O)[C@H](Cc2ccc(OP(=O)(O)O)cc2)NC(=O)[C@@H](NC(C)=O)CSSC[C@@H](C(N)=O)NC(=O)[C@H](CC(N)=O)NC1=O (Ac-C[pY]INC-NH2; disulfide 1-5),,,IC50 [5]: 370 nM
CC(C)[C@H](NC(=O)[C@H](CC(N)=O)NC(=O)[C@@H](NC(=O)[C@H](Cc1ccc(OP(=O)(O)O)cc1)NC(=O)[C@H](CO)NC(=O)[C@@H]1CCCN1C(=O)[C@H](CC(=O)O)NC(=O)[C@@H](N)CC(=O)O)C(C)C)C(=O)N[C@@H](CCC(N)=O)C(=O)O (H-DDPS[pY]VNVQ-OH),,,IC50 [5]: 1300 nM
CC(=O)N[C@@H](Cc1ccc(OCC(=O)O)c(OCC(=O)O)c1)C(=O)NC1(C(=O)N[C@@H](CC(N)=O)C(=O)NCCCc2cccc3ccccc23)CCCCC1,> 100000,,
CC(=O)N[C@@H](Cc1ccc(OP(=O)(O)O)cc1)C(=O)NC1(C(=O)N[C@@H](CC(N)=O)C(=O)NCCCc2c(O)ccc3ccccc23)CCCCC1,,,IC50 [5]: 11 nM
NC(=O)C[C@H](NC(=O)C1(NC(=O)[C@H](Cc2ccc(OCC(=O)O)c(C(=O)O)c2)NC(=O)C(=O)O)CCCCC1)C(=O)NCCCc1cccc2ccccc12,1300,500,
